Measurements taken from ChEMBL document CHEMBL3817763, “Exploration of GGTase-I substrate requirements. Part 2: Synthesis and biochemical analysis of novel saturated geranylgeranyl diphosphate analogs” (Bioorg Med Chem Lett, 2016).
The source made the active and inactive calls. The calls are words filed in the database; no cut-off is given here.

Assays:
[1] = target: T1, Geranylgeranyl transferase type I (Homo sapiens) (UniProt P49354+P53609); test: Activity at recombinant GGTase1 (unknown origin) using dansyl-GCVLL as co-substrate assessed as protein prenylation at 5 uM incubated for 1.5 hrs by spectrofluorometric method
Method in brief: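 Preliminary single-point screen: analog diphosphate 5 µM with 5 µM dansyl-GCVLL and 50 nM GGTase-I; continuous fluorescence read at 1.5 h. Result is given as relative fluorescence increase, normalized to GGPP (1.5 h) set to 1.0. Mean ± SD, n = 3.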

[2] = target: T2, Protein farnesyltransferase (Homo sapiens) (UniProt P49354+P49356); test: Activity at recombinant FTase (unknown origin) using dansyl-GCVLS as co-substrate assessed as protein prenylation at 5 uM incubated for 1.5 hrs by spectrofluorometric method; assay type: protein-complex assay
Method in brief: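 Preliminary single-point screen: analog diphosphate 5 µM with 5 µM dansyl-GCVLS and 50 nM FTase; continuous fluorescence read at 1.5 h. Result is given as relative fluorescence increase, normalized to FPP (5 µM, 1.5 h) set to 1.0. Mean ± SD, n = 3.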

[3] = target: T1, Geranylgeranyl transferase type I (Homo sapiens); test: Ratio of Kcat to Km for recombinant GGTase1 (unknown origin) using dansyl-GCVLL as co-substrate assessed as protein prenylation by spectrofluorometric method relative to GGPP
[4] = target: T2, Protein farnesyltransferase (Homo sapiens); test: Ratio of Kcat to Km for recombinant FTase (unknown origin) using dansyl-GCVLS as co-substrate assessed as protein prenylation by spectrofluorometric method relative to FPP; assay type: protein-complex assay
[5] = system: C/C(=C\CC/C(C)=C/COP(=O)(O)OP(=O)(O)O)CC/C=C(\C)CCCC(C)C; test: (§1) Ratio of Kcat to Km for recombinant GGTase1 (unknown origin) using dansyl-GCVLL as co-substrate assessed as protein prenylation by spectrofluorometric method; conditions: Homo sapiens
[6] = system: C/C(=C\COP(=O)(O)OP(=O)(O)O)CC/C=C(\C)CCCC(C)CCCC(C)C; test: as §1; conditions: Homo sapiens
[7] = system: CC(C)=CCC/C(C)=C/CC/C(C)=C/CC/C(C)=C/COP(=O)(O)OP(=O)(O)O; test: as §1; conditions: Homo sapiens
[8] = system: CC(C)=CCCCCCCCCC/C(C)=C/COP(=O)(O)OP(=O)(O)O; test: as §1; conditions: Homo sapiens
[9] = system: CC(C)=CCCCCCCCCCC/C(C)=C/COP(=O)(O)OP(=O)(O)O; test: as §1; conditions: Homo sapiens
[10] = system: CCCCCCC/C(C)=C/CC/C(C)=C/COP(=O)(O)OP(=O)(O)O; test: as §1; conditions: Homo sapiens
[11] = system: CCCCCCCC/C(C)=C/CC/C(C)=C/COP(=O)(O)OP(=O)(O)O; test: as §1; conditions: Homo sapiens
[12] = system: CCCCCCCCC/C(C)=C/CC/C(C)=C/COP(=O)(O)OP(=O)(O)O; test: as §1; conditions: Homo sapiens
[13] = system: CCCCCCCCCCC/C(C)=C/COP(=O)(O)OP(=O)(O)O; test: as §1; conditions: Homo sapiens
[14] = system: CCCCCCCCCCCC/C(C)=C/COP(=O)(O)OP(=O)(O)O; test: as §1; conditions: Homo sapiens
[15] = system: CCCCCCCCCCCCC/C(C)=C/COP(=O)(O)OP(=O)(O)O; test: as §1; conditions: Homo sapiens
[16] = system: C/C(=C\COP(=O)(O)OP(=O)(O)O)CC/C=C(\C)CCCC(C)CCCC(C)C; test: (§2) Ratio of Kcat to Km for recombinant FTase (unknown origin) using dansyl-GCVLS as co-substrate assessed as protein prenylation by spectrofluorometric method; assay type: protein-complex assay; conditions: Homo sapiens
[17] = system: CC(C)=CCC/C(C)=C/CC/C(C)=C/COP(=O)(O)OP(=O)(O)O; test: as §2; assay type: protein-complex assay; conditions: Homo sapiens
[18] = system: CC(C)=CCCCCCCCCC/C(C)=C/COP(=O)(O)OP(=O)(O)O; test: as §2; assay type: protein-complex assay; conditions: Homo sapiens
[19] = system: CC(C)=CCCCCCCCCCC/C(C)=C/COP(=O)(O)OP(=O)(O)O; test: as §2; assay type: protein-complex assay; conditions: Homo sapiens
[20] = system: CCCCCC/C(C)=C/CC/C(C)=C/COP(=O)(O)OP(=O)(O)O; test: as §2; assay type: protein-complex assay; conditions: Homo sapiens
[21] = system: CCCCCCC/C(C)=C/CC/C(C)=C/COP(=O)(O)OP(=O)(O)O; test: as §2; assay type: protein-complex assay; conditions: Homo sapiens
[22] = system: CCCCCCCC/C(C)=C/CC/C(C)=C/COP(=O)(O)OP(=O)(O)O; test: as §2; assay type: protein-complex assay; conditions: Homo sapiens
[23] = system: CCCCCCCCC/C(C)=C/CC/C(C)=C/COP(=O)(O)OP(=O)(O)O; test: as §2; assay type: protein-complex assay; conditions: Homo sapiens
[24] = system: CCCCCCCCCCC/C(C)=C/COP(=O)(O)OP(=O)(O)O; test: as §2; assay type: protein-complex assay; conditions: Homo sapiens
[25] = system: CCCCCCCCCCCC/C(C)=C/COP(=O)(O)OP(=O)(O)O; test: as §2; assay type: protein-complex assay; conditions: Homo sapiens
[26] = system: CCCCCCCCCCCCC/C(C)=C/COP(=O)(O)OP(=O)(O)O; test: as §2; assay type: protein-complex assay; conditions: Homo sapiens
[27] = species on record: Homo sapiens; test: Ratio of Kcat/Km for recombinant FTase (unknown origin) to Kcat/Km for recombinant GGTase1 (unknown origin)

Row | Activity [1] | Activity [2] | Ratio [3] | Ratio [4] | Ratio [27] | Compound | further results
1 | Active | Active | 0.03 | 0.05 |  | C/C(=C\COP(=O)(O)OP(=O)(O)O)CC/C=C(\C)CCCC(C)CCCC(C)C (stereo not drawn) | 
2 | Active | Active | 0.17 |  |  | C/C(=C\CC/C(C)=C/COP(=O)(O)OP(=O)(O)O)CC/C=C(\C)CCCC(C)C | 
3 |  |  |  |  |  | Geranylgeranyl transferase type I (Homo sapiens) (from UniProt P49354+P53609) | kcat/Km [5]: 6.3 ×10³ /M/s; kcat/Km [6]: 1.2 ×10³ /M/s; kcat/Km [7]: 3.78 ×10⁴ /M/s; kcat/Km [8]: 9 ×10² /M/s; kcat/Km [9]: 1.9 ×10⁴ /M/s; kcat/Km [10]: 3.2 ×10⁴ /M/s; kcat/Km [11]: 2.2 ×10⁴ /M/s; kcat/Km [12]: 3.6 ×10⁴ /M/s; kcat/Km [13]: 3.2 ×10³ /M/s; kcat/Km [14]: 8.9 ×10² /M/s; kcat/Km [15]: 6.2 ×10³ /M/s
4 | Active | Active | 0.02 | 0.15 |  | CC(C)=CCCCCCCCCC/C(C)=C/COP(=O)(O)OP(=O)(O)O | 
5 |  |  |  |  |  | Protein farnesyltransferase (Homo sapiens) (from UniProt P49354+P49356) | kcat/Km [16]: 3.5 ×10³ /M/s; kcat/Km [17]: 4.6 ×10⁴ /M/s; kcat/Km [18]: 6.8 ×10³ /M/s; kcat/Km [19]: 7.1 ×10³ /M/s; kcat/Km [20]: 1.6 ×10⁴ /M/s; kcat/Km [21]: 7.1 ×10³ /M/s; kcat/Km [22]: 9.7 ×10³ /M/s; kcat/Km [23]: 3.3 ×10⁴ /M/s; kcat/Km [24]: 8.3 ×10³ /M/s; kcat/Km [25]: 1.1 ×10⁴ /M/s; kcat/Km [26]: 4.1 ×10³ /M/s
6 | Active | Active | 0.95 | 0.72 |  | CCCCCCCCC/C(C)=C/CC/C(C)=C/COP(=O)(O)OP(=O)(O)O | 
7 | Active | Active | 0.5 | 0.15 |  | CC(C)=CCCCCCCCCCC/C(C)=C/COP(=O)(O)OP(=O)(O)O | 
8 | Active | Active | 0.08 | 0.18 | 2 | CCCCCCCCCCC/C(C)=C/COP(=O)(O)OP(=O)(O)O | 
9 | Active | Active | 0.85 | 0.15 | 0.22 | CCCCCCC/C(C)=C/CC/C(C)=C/COP(=O)(O)OP(=O)(O)O | 
10 | Active | Active | 0.16 | 0.09 |  | CCCCCCCCCCCCC/C(C)=C/COP(=O)(O)OP(=O)(O)O | 
11 | Active | Active | 0.02 | 0.24 | 12 | CCCCCCCCCCCC/C(C)=C/COP(=O)(O)OP(=O)(O)O | 
12 | Active | Active |  | 0.35 |  | CCCCCC/C(C)=C/CC/C(C)=C/COP(=O)(O)OP(=O)(O)O | 
13 | Active | Active | 0.58 | 0.21 | 0.44 | CCCCCCCC/C(C)=C/CC/C(C)=C/COP(=O)(O)OP(=O)(O)O | 
